Measurements: ChEMBL document CHEMBL4382192, “Discovery of a potent dual ALK and EGFR T790M inhibitor” (Eur J Med Chem, 2017)

Columns and labels:
[1] = target: Testis-specific serine/threonine-protein kinase 3 (Homo sapiens) (UniProt Q96PN8); test: Binding affinity to wild-type human full length TSSK3 (M1 to T268 residues) expressed in mammalian expression system assessed as residual binding level at 1 uM by Kinomescan method relative to control
[2] = target: Receptor tyrosine-protein kinase erbB-3 (Homo sapiens) (UniProt P21860); test: Binding affinity to wild-type human partial length ERBB3 (G684 to A987 residues) expressed in mammalian expression system assessed as residual binding level at 1 uM by Kinomescan method relative to control
[3] = target: CYP2D6 (Homo sapiens, UniProt P10635); test: Residual activity of CYP2D6 in human liver microsomes at 10 uM using dextromethorphan O-demethylase as substrate preincubated for 5 mins followed by NADPH addition measured after 15 mins by LC/MS/MS analysis relative to control; settings: probe dextromethorphan (O-demethylation)
[4] = target: Casein kinase II subunit alpha' (Homo sapiens) (UniProt P19784); test: Binding affinity to wild-type human full length CSNK2A2 (M1 to R350 residues) expressed in mammalian expression system assessed as residual binding level at 1 uM by Kinomescan method relative to control
[5] = target: Tyrosine-protein kinase Fgr (Homo sapiens) (UniProt P09769); test: Binding affinity to wild-type human partial length FGR (L233 to T529 residues) expressed in bacterial expression system assessed as residual binding level at 1 uM by Kinomescan method relative to control
[6] = target: Serine/threonine-protein kinase NLK (Homo sapiens) (UniProt Q9UBE8); test: Binding affinity to wild-type human full length NLK (M13 to E527 residues) expressed in bacterial expression system assessed as residual binding level at 1 uM by Kinomescan method relative to control
Summary of the method: (§1)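 Single-point kinome-wide KINOMEscan binding panel, test compound at 1 μM, run by the provider's standard protocol.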

[7] = target: Serine/threonine-protein kinase TNNI3K (Homo sapiens) (UniProt Q59H18); test: Binding affinity to wild-type human full length TNNI3K (M1 to S835 residues) expressed in bacterial expression system assessed as residual binding level at 1 uM by Kinomescan method relative to control
[8] = target: Calcium/calmodulin-dependent protein kinase type II subunit alpha (Homo sapiens) (UniProt Q9UQM7); test: Binding affinity to wild-type human partial length CAMK2A (M1 to K328 residues) expressed in bacterial expression system assessed as residual binding level at 1 uM by Kinomescan method relative to control
[9] = target: Mitogen-activated protein kinase 7 (Homo sapiens) (UniProt Q13164); test: Binding affinity to wild-type human partial length ERK5 (M1 to A409 residues) expressed in bacterial expression system assessed as residual binding level at 1 uM by Kinomescan method relative to control
[10] = target: Cyclin-dependent kinase 4 (Homo sapiens) (UniProt P11802); test: Binding affinity to wild-type human full length CDK4 (M1 to E303 residues) expressed in mammalian expression system assessed as residual binding level at 1 uM by Kinomescan method relative to control
[11] = target: Maternal embryonic leucine zipper kinase (Homo sapiens) (UniProt Q14680); test: Binding affinity to wild-type human full length MELK (M1 to V651 residues) expressed in bacterial expression system assessed as residual binding level at 1 uM by Kinomescan method relative to control; summary of the method: as §1
[12] = target: Serine/threonine-protein kinase 10 (Homo sapiens) (UniProt O94804); test: Binding affinity to wild-type human partial length LOK (E16 to V314 residues) expressed in bacterial expression system assessed as residual binding level at 1 uM by Kinomescan method relative to control
[13] = target: Uncharacterized serine/threonine-protein kinase SBK3 (Homo sapiens) (UniProt P0C264); test: Binding affinity to wild-type human partial length SgK110 (L22 to R329 residues) expressed in bacterial expression system assessed as residual binding level at 1 uM by Kinomescan method relative to control
[14] = target: Phosphatidylinositol 3-kinase C2 domain-containing subunit gamma (Homo sapiens) (UniProt O75747); test: Binding affinity to wild-type human partial length PIK3C2G (M1 to I1446 residues) expressed in mammalian expression system assessed as residual binding level at 1 uM by Kinomescan method relative to control
[15] = target: Bone morphogenetic protein receptor type-1A (Homo sapiens) (UniProt P36894); test: Binding affinity to wild-type human partial length BMPR1A (Q214 to I532 residues) expressed in bacterial expression system assessed as residual binding level at 1 uM by Kinomescan method relative to control
[16] = target: Protein kinase C delta type (Homo sapiens) (UniProt Q05655); test: Binding affinity to wild-type human partial length PRKCD (Q328 to D676 residues) expressed in bacterial expression system assessed as residual binding level at 1 uM by Kinomescan method relative to control
[17] = target: Epithelial discoidin domain-containing receptor 1 (Homo sapiens) (UniProt Q08345); test: Binding affinity to wild-type human partial length DDR1 (R565 to V876 residues) expressed in bacterial expression system assessed as residual binding level at 1 uM by Kinomescan method relative to control
[18] = target: Serine/threonine-protein kinase mTOR (Homo sapiens) (UniProt P42345); test: Binding affinity to wild-type human partial length MTOR (L1382 to W2549 residues) expressed in mammalian expression system assessed as residual binding level at 1 uM by Kinomescan method relative to control
[19] = target: Receptor-type tyrosine-protein kinase FLT3 (Homo sapiens) (UniProt P36888); test: Binding affinity to wild-type human partial length FLT3 (V592 to Y969 residues) expressed in bacterial expression system assessed as residual binding level at 1 uM by Kinomescan method relative to control
[20] = target: Tyrosine-protein kinase CSK (Homo sapiens) (UniProt P41240); test: Binding affinity to wild-type human full length CSK (M1 to L450 residues) expressed in bacterial expression system assessed as residual binding level at 1 uM by Kinomescan method relative to control
[21] = target: Myosin-IIIb (Homo sapiens) (UniProt Q8WXR4); test: Binding affinity to wild-type human partial length MYO3B (M1 to D357 residues) expressed in bacterial expression system assessed as residual binding level at 1 uM by Kinomescan method relative to control
[22] = target: Tyrosine-protein kinase JAK3 (Homo sapiens) (UniProt P52333); test: Binding affinity to wild-type human partial length JAK3 JH1 catalytic domain (I781 to S1124 residues) expressed in mammalian expression system assessed as residual binding level at 1 uM by Kinomescan method relative to control
[23] = target: Non-receptor tyrosine-protein kinase TYK2 (Homo sapiens) (UniProt P29597); test: Binding affinity to wild-type human partial length TYK2 JH2 pseudokinase domain (G556 to D888 residues) expressed in mammalian expression system assessed as residual binding level at 1 uM by Kinomescan method relative to control
[24] = target: Phosphorylase b kinase gamma catalytic chain, skeletal muscle/heart isoform (Homo sapiens) (UniProt Q16816); test: Binding affinity to wild-type human full length PHKG1 (M1 to Y387 residues) expressed in bacterial expression system assessed as residual binding level at 1 uM by Kinomescan method relative to control; summary of the method: as §1

`C=CC(=O)Nc1cc(Nc2ncc(Cl)c(Nc3ccccc3S(=O)(=O)C(C)C)n2)c(OC)cc1N(C)CCN(C)C` showed an Activity [1] of 46%, an Activity [2] of 91% and an Activity at […], 10 µM [3] of 90%. It also gave an Activity [4] of 100%, an Activity [5] of 57% and an Activity [6] of 55%. For the same molecule, the Activity [7] was 100%, the Activity [8] was 18% and the Activity [9] was 37%. It also gave an Activity [10] of 99%, an Activity [11] of 54% and an Activity [12] of 0%. The Activity [13] was 23%, the Activity [14] was 69% and the Activity [15] was 65%. It also gave an Activity [16] of 64%, an Activity [17] of 16% and an Activity [18] of 100%. The Activity [19] was 3.1%, the Activity [20] was 69% and the Activity [21] was 1.8%. For the same molecule, the Activity [22] was 0%, the Activity [23] was 100% and the Activity [24] was 24%.
